Reference: PubChem BioAssay AID624060 (Southern Research Specialized Biocontainment Screening …, 2012)

Tested on: UPEC UTI89 capsule, orcinol assay OD572
Assay: inhibitors of UPEC UTI89 surface capsule formation, confirmation, orthogonal assay for bacterial capsule biogenesis inhibitors, orcinol colorimetric, OD572, set 2 (AID 624060)
Details: at 100 µM; active compounds read low
How it was run: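 Test system: Uropathogenic Escherichia coli strain UTI89 with ΔkpsM export-deficient mutant / Compound dosing: one dose, 100 µM / Control set: ΔkpsM capsule-export-deficient strain as low-capsule reference / Detection: orcinol colorimetry of hydrolysed, purified capsular polysaccharide, absorbance 572 nm / Timing: acid hydrolysis of released polysaccharide, 1 h at 80 °C, pH 2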

SMILES: CCOc1ccc(-c2cc(NC(=O)c3c(F)cccc3F)c(C(=O)O)s2)cc1
- capsule formation: 21%
